{
  "source": "paper PMC9289880",
  "about": "(Journal of Medicinal Chemistry, 2022)",
  "key": {"[1]": {"system": "pERK, AsPC-1 cells", "assay": "AlphaScreen pERK assay in AsPC-1 cells", "format": "cell-based", "conditions": "for IC50: pERK", "outline": "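AsPC-1 cells grown in RPMI 1640 (GlutaMAX, HEPES) with 10% FBS and penicillin/streptomycin. Seeded at 15 000 cells/well and held overnight at 37 °C, 5% CO2, then switched to serum-free medium. Compound dose-response series added acoustically, then incubated 2 and 18 h. Cells washed with DPBS and lysed with protease inhibitors. pERK (615 nm) and total ERK (535 nm) read by AlphaScreen SureFire multiplex. pERK/total ERK ratio fitted to 4-parameter logistic.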"}, "[2]": {"system": "HeLa cells", "assay": "NanoClick cell permeability assay", "format": "in vitro ADME, Human"}, "[3]": {"assay": "Cell homogenate stability assay", "format": "in vitro ADME", "conditions": "human", "outline": "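HeLa cells suspended at 1 × 10^6 cells/mL, probe-sonicated on ice until homogeneous, then frozen at −20 °C until use. Peptides incubated with the homogenate (1 × 10^6 cells/mL equivalent). Loss of parent peptide over increasing time quantified by LC-MS/MS.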"}, "[4]": {"biological_target": "KRAS^G12D (Homo sapiens, UniProt P01116, G12D)", "sequence (P01116 1-188 isoform P01116-2 G12D)": "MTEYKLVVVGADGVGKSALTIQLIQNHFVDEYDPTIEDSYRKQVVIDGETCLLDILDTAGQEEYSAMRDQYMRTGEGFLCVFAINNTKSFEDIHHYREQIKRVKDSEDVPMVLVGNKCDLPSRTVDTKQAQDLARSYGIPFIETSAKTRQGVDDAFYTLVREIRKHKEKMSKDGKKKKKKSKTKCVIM", "assay": "SOS-catalyzed guanine nucleotide exchange", "format": "biochemical"}, "[5]": {"system": "AsPC-1 cells", "assay": "LDH release", "format": "cell-based", "conditions": "18 h LDH release assay", "outline": "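AsPC-1 cells seeded at 15 000/well overnight, then dosed with a compound titration in serum-free medium at 37 °C, 5% CO2. At 18 h post dose, part of the medium was transferred and mixed 1:1 with CytoTox-ONE reagent. Plates shaken 45 min at ambient temperature and fluorescence read (ex 560/em 590 nm). Dose-response curves fitted to 4-parameter logistic.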"}, "[6]": {"system": "pERK, A375 cells", "assay": "AlphaScreen pERK counter screen in A375 cells", "format": "cell-based"}, "[7]": {"conditions": "read-out: AlphaScreen (AsPC-1) 2 h IC50, AsPC-1, 2 h"}, "[8]": {"conditions": "read-out: AlphaScreen (AsPC-1) 18 h IC50, AsPC-1, 18 h"}},
  "note": "Like-named read-outs stand apart in the source and are kept apart here. *1 amine or outer side, *2 acyl side, *3 side chain or, on linkers, in order; H or OH if unused. Where a SMILES comes first, the peptide text is derived from it. Bridges are numbered along the chain shown (N, C = ends). [ ]: non-standard residue; d: D form. Pro(3R-Ph) = O=C(O)[C@H]1NCC[C@@H]1c1ccccc1; Bip = N[C@@H](Cc1ccc(-c2ccccc2)cc1)C(=O)O; αMeS = C[C@](N)(CO)C(=O)O; CH2 = C([*:1])[*:2]",
  "data": [
    {"smiles": "CC[C@H](C)[C@@H]1NC(=O)[C@H](Cc2ccc(-c3ccccc3)cc2)NC(=O)[C@H](CC(C)C)NC(=O)[C@@H]2[C@@H](c3ccccc3)CCN2C(=O)[C@H](NC(=O)[C@H](CCCNC(=N)N)NC(=O)[C@H](CCCNC(=N)N)NC(=O)[C@H](CCCCN=[N+]=[N-])NC(C)=O)CSCSC[C@@H](C(=O)N[C@@H](CCCNC(=N)N)C(=O)N[C@@H](CCCNC(=N)N)C(N)=O)NC(=O)[C@H](C(C)C)NC(=O)[C@@H]2CCCN2C(=O)[C@H](CC(=O)O)NC(=O)[C@H](Cc2ccc(O)cc2)NC(=O)[C@H](CO)NC1=O", "note": "[peptide 6, Ac-Lys(N3)-RR-cyclo(c(methylene)-Prot3Ph-L-Bip-ISYDPVC)-RR-NH2]", "values": [
      {"measurement": "fold improved cellular activity at 2 h versus 18 h", "setting": "[1]; AsPC-1 pERK", "value": 6, "unit": "fold"},
      {"measurement": "IC50", "setting": "[1]; [7]", "value": 2.7, "unit": "µM"},
      {"measurement": "IC50", "setting": "[1]; [8]", "value": 19, "unit": "µM"},
      {"measurement": "NanoClick permeability at 4 h, in words", "setting": "[2]; 4 h", "value": "limited permeability"},
      {"measurement": "NanoClick permeability at 18 h, in words", "setting": "[2]; 18 h", "value": "much-increased permeability"},
      {"measurement": "EC50", "setting": "[2]; read-out: NanoClick (HeLa) 4 h EC50, 4 h", "value": 7.32, "unit": "µM"},
      {"measurement": "EC50", "setting": "[2]; read-out: NanoClick (HeLa) 18 h EC50, 18 h", "value": 0.199, "unit": "µM"},
      {"measurement": "half-life at 1 µM", "setting": "[3]; HeLa cell homogenate", "value": "> 6.2", "unit": "h"},
      {"measurement": "IC50", "setting": "[4]", "value": "< 0.001", "unit": "µM"},
      {"measurement": "SOS GNE potency / binding, in words", "setting": "[4]", "value": "subnanomolar"}
    ]},
    {"smiles": "CC[C@H](C)[C@@H]1NC(=O)[C@H](Cc2ccc(-c3ccccc3)cc2)NC(=O)[C@H](CC(C)C)NC(=O)[C@@H]2[C@@H](c3ccccc3)CCN2C(=O)[C@H](NC(=O)[C@@H](CCCNC(=N)N)NC(=O)[C@@H](CCCNC(=N)N)NC(C)=O)CSCSC[C@@H](C(=O)N[C@H](CCCNC(=N)N)C(=O)N[C@H](CCCNC(=N)N)C(N)=O)NC(=O)[C@H](C(C)C)NC(=O)[C@@H]2CCCN2C(=O)[C@H](CC(=O)O)NC(=O)[C@H](Cc2ccc(O)cc2)NC(=O)[C@](C)(CO)NC1=O", "note": "[peptide 7, Ac-rr-cyclo(c(methylene)-Prot3Ph-L-Bip-I-aMeS-YDPVC)-rr-NH2] (Ac-[dR][dR][dC][Pro(3R-Ph)]L[Bip]I[αMeS]YDPVC[dR][dR]-NH2; linker 3-13 via CH2)", "values": [
      {"measurement": "LDH release / membrane integrity, in words", "setting": "[5]", "value": "no LDH release"},
      {"measurement": "activity in A375 counter screen, in words", "setting": "[6]", "value": "no LDH release or activity"},
      {"measurement": "IC50", "setting": "[1]; [7]", "value": 3.8, "unit": "µM"},
      {"measurement": "IC50", "setting": "[1]; [8]", "value": 3.9, "unit": "µM"},
      {"measurement": "half-life", "setting": "[3]; tissue homogenate", "value": "> 6.2", "unit": "h"},
      {"measurement": "SOS GNE potency / binding, in words", "setting": "[4]", "value": "subnanomolar"}
    ]}
  ]
}
